Source: PubChem BioAssay
EBNA-1 inhibitor – EBNA-1 DNA-binding inhibitors, primary screen, biochemical, fluorescence polarization. inhibition, % at 14.8 µM. actives 0.34% (n = 300,000). AID 1950, 2009; in the data active = inhibition above about 28%
UBC13 polyUb – UBC13 polyubiquitin chain formation inhibitors, primary screen, biochemical, TR-FRET, uHTS; Ubiquitin-conjugating enzyme E2 N (Homo sapiens), P61088; inhibition, % at 20 µM; actives 0.47% (n = 330,000); AID 485273, 2010; in the data active = inhibition above about 45%, passing the limit was not always enough
PfM18AAP inh-1 – PfM18AAP inhibitors, malaria aminopeptidase, primary screen, biochemical, QFRET, recombinant enzyme | M18 aspartyl aminopeptidase (Plasmodium falciparum 3D7) | H-Glu-NHMec fluorogenic cleavage | inhibition, % at 7.35 µM | actives 1.2% (n = 290,000) | AID 1822, 2009;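 active = inhibition above the campaign mean inhibition over all tested compounds plus 3 SD, cut at about 28% in these data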;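 also: 0% = plate median of test compound wells and 100% = 2 mM ZnCl2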
ZTA counter – counter-screen for EBNA-1 inhibitors: inhibitors of Epstein-Barr virus ZTA | P03206 | ZTA-DNA binding, fluorescence polarization | inhibition, % at 11 µM | actives 0.15% (n = 320,000); in the data active = inhibition above about 33%
Target sequence (P03206 whole entry, looked up): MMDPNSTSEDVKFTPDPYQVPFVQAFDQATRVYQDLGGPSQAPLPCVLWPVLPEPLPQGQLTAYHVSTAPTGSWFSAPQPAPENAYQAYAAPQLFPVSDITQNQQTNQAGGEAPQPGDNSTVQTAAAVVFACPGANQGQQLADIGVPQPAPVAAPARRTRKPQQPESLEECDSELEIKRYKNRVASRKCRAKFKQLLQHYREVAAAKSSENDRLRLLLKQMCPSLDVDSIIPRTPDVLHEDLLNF
Apaf-1 inh – inhibitors of human Apaf-1 apoptosome, primary screen, biochemical, DEVD-Rh110 fluorescence, uHTS. Apoptotic protease-activating factor 1 (Homo sapiens), O14727. reconstituted apoptosome caspase-3 activity. actives 0.71% (n = 330,000). inhibition, % at 20 µM; active = inhibition of at least 40% at 20 µM;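 also: plate controls were DMSO wells for no effect and DEVD-CHO caspase inhibitor wells for full effect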
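Material: cell-free apoptosome with Apaf-1, procaspase-3 and caspase-9; Buffer or medium: Hepes pH 7.5 with detergent and BSA; Reagent: cytochrome c trigger plus (Z-DEVD)2-Rh110 caspase-3 substrate; Times: compound with Apaf-1, dATP, procaspase-3 30 min, then 50 min reaction, room temperature; Technique: Rh110 fluorescence intensity.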
PfGluPho inh – PfG6PD enzyme inhibitors, primary screen, biochemical, fluorescence intensity, uHTS; inhibition, % at 20 µM; PfGluPho enzyme, NADPH resazurin-diaphorase fluorescence; actives 0.78% (n = 350,000); glucose-6-phosphate dehydrogenase-6-phosphogluconolactonase (Plasmodium falciparum 3D7);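 active = inhibition reaching at least a set limit at 20 µM in the primary screen, cut at about 59% in these data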;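 also: 0% = DMSO wells with substrate and 100% = DMSO wells lacking glucose-6-phosphate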
PfM18AAP inh-2 – PfM18AAP inhibitors, malaria aminopeptidase, confirmation, biochemical, QFRET, recombinant enzyme, triplicate | shares compounds with PfM18AAP inh-1 | H-Glu-NHMec fluorogenic cleavage | inhibition, % at 7.35 µM | actives 28% (n = 2,400) | AID 2170, 2009;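 active = mean inhibition over replicate wells above the hit cutoff set for the earlier primary screen, cut at about 29% in these data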;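 also: 0% = median of test compound wells and 100% = 2 mM ZnCl2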
CTSL1 confirm – cathepsin L1 inhibitors, retest, confirmation, counter-screen for PFM18AAP inhibitor project, biochemical, QFRET, triplicate | shares compounds with PfM18AAP inh-1 | purified cathepsin L1, Z-Leu-Arg-MCA fluorescence | inhibition, % at 5.96 µM | 2,400 tested, under 10 active | AID 2178, 2009;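 active = average inhibition across replicates above the hit cutoff set in the earlier primary screen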;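 also: 0% = median of test compound wells and 100% = Z-Phe-Ala-diazomethylketone 1 µM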
Target sequence (P07711 whole entry, looked up): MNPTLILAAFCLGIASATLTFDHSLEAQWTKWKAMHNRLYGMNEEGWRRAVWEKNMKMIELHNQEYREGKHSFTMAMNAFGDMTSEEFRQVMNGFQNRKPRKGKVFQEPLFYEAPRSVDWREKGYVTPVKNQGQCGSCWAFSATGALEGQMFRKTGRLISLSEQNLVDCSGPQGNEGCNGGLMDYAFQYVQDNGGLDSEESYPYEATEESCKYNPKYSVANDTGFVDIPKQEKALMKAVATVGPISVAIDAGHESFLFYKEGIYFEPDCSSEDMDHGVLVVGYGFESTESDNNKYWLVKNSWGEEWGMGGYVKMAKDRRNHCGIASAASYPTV
* = called active by the depositor. An excerpt weighted towards active compounds, which were near 2.9% of everything screened.

Screening CCOC(=O)N1CCN(c2ccc(O)cc2)CC1 returned EBNA-1 inhibitor -1, UBC13 polyUb 4, PfM18AAP inh-1 39*, ZTA counter -12, Apaf-1 inh -2, PfGluPho inh 42, PfM18AAP inh-2 -10 and CTSL1 confirm 4.
For CCN(CC)S(=O)(=O)c1ccc(N2CCOCC2)c(NC(=O)CC23CC4CC(CC(Br)(C4)C2)C3)c1 the results were EBNA-1 inhibitor 5, UBC13 polyUb 11, PfM18AAP inh-1 -8, ZTA counter 0, Apaf-1 inh 26 and PfGluPho inh 9.
`C[C@@H]1CN([C@H](C)CO)C(=O)CCCn2nncc2CO[C@H]1CN(C)Cc1ccc(Oc2ccccc2)cc1` gave PfGluPho inh 7.
O=C1[C@@H]2Cc3c([nH]c4ccccc34)C(c3ccccc3)N2C(=O)CN1C1CCN(Cc2ccccc2)CC1 (stereo partly specified) was read as EBNA-1 inhibitor -13, UBC13 polyUb -1, PfM18AAP inh-1 41*, ZTA counter -7, Apaf-1 inh 26, PfGluPho inh 6, PfM18AAP inh-2 -46 and CTSL1 confirm 2.
`CN1/C(=C\C(=O)COC(=O)c2ccc(O)c(O)c2)C(C)(C)c2ccccc21` gave EBNA-1 inhibitor 6, UBC13 polyUb 10, PfM18AAP inh-1 45*, ZTA counter 20, Apaf-1 inh 5, PfGluPho inh -42, PfM18AAP inh-2 6 and CTSL1 confirm -2.
For Oc1ccc(C(=S)N2CCCC2)cc1 the results were EBNA-1 inhibitor -13, UBC13 polyUb -6, PfM18AAP inh-1 33*, ZTA counter 7, Apaf-1 inh -2, PfGluPho inh 43, PfM18AAP inh-2 -18 and CTSL1 confirm -1.
`COc1ccc(/C=N/Nc2nc3ccccc3o2)cc1O` gave EBNA-1 inhibitor -9, UBC13 polyUb -10, PfM18AAP inh-1 50*, ZTA counter -2, Apaf-1 inh 12, PfGluPho inh 23, PfM18AAP inh-2 -33 and CTSL1 confirm 5.
Cc1ccc(C(=O)N/N=C/c2ccc(-c3cccc(C(F)(F)F)c3)o2)cn1 was read as EBNA-1 inhibitor -1, UBC13 polyUb -14, PfM18AAP inh-1 -2, ZTA counter -11, Apaf-1 inh 8 and PfGluPho inh 14.
For CC(=O)c1c(O)cc(C)n(Nc2nc(C)cc(C)n2)c1=O the results were EBNA-1 inhibitor 6, UBC13 polyUb -21, PfM18AAP inh-1 34*, ZTA counter 1, Apaf-1 inh 4, PfGluPho inh -20, PfM18AAP inh-2 -28 and CTSL1 confirm 2.
Screening COc1cccc(N/N=C/c2cccc(Br)c2O)c1 returned EBNA-1 inhibitor 9, UBC13 polyUb 5, PfM18AAP inh-1 -2, ZTA counter -10, Apaf-1 inh 4 and PfGluPho inh 30.
For CC(C)(C)c1ccc(O)c(N=Cc2cc3c(cc2[N+](=O)[O-])OCO3)c1 the results were EBNA-1 inhibitor 0, UBC13 polyUb -20, PfM18AAP inh-1 36*, ZTA counter -4, Apaf-1 inh 14, PfGluPho inh 38, PfM18AAP inh-2 90* and CTSL1 confirm 1.
COc1ccc(-c2nn(-c3ccccc3)cc2/C=N/Nc2cccc(C(=O)O)c2)cc1 was read as PfM18AAP inh-1 33*, PfGluPho inh 17, PfM18AAP inh-2 -25 and CTSL1 confirm 2.
NNc1nc(C(F)(F)F)nc2ccccc12 was read as EBNA-1 inhibitor -1, UBC13 polyUb -11, PfM18AAP inh-1 4, ZTA counter -15, Apaf-1 inh -4 and PfGluPho inh -4.
Cc1cccc(NC(=O)CSc2cn[nH]n2)c1 was read as EBNA-1 inhibitor -18, UBC13 polyUb 6, PfM18AAP inh-1 13, ZTA counter -14, Apaf-1 inh -3 and PfGluPho inh 29.
Screening CC1=CC(C)(C)N(C(=O)CN2C(=O)c3ccccc3C2=O)c2ccc(C)cc21 returned EBNA-1 inhibitor -4, UBC13 polyUb 3, PfM18AAP inh-1 0, ZTA counter -11, Apaf-1 inh 5 and PfGluPho inh 39.
`COc1ccc(CN2CCN(C(=O)C3CCC(CNS(=O)(=O)c4ccc(C)cc4)CC3)CC2)c(OC)c1OC` (stereo unspecified) gave EBNA-1 inhibitor 1, UBC13 polyUb 5, PfM18AAP inh-1 3, ZTA counter 7, Apaf-1 inh 6 and PfGluPho inh -7.
Screening CC1CCN(S(=O)(=O)c2ccc(NC(=O)N3c4ccccc4Sc4ccccc43)cc2)CC1 returned EBNA-1 inhibitor 10, UBC13 polyUb -11, PfM18AAP inh-1 12, ZTA counter -25, Apaf-1 inh 5 and PfGluPho inh 1.
`Oc1cccc(/C=N/N2CCCCC2)c1O` gave EBNA-1 inhibitor -10, UBC13 polyUb 0, PfM18AAP inh-1 45*, ZTA counter -14, Apaf-1 inh 8, PfGluPho inh -13, PfM18AAP inh-2 22 and CTSL1 confirm -3.
O=C(Nc1ccccc1N1CCOCC1)c1cc(=O)[nH]c2ccccc12 was read as UBC13 polyUb 1, ZTA counter 7, Apaf-1 inh -4 and PfGluPho inh 7.
CCn1c(SCC(=O)c2ccc(O)c(O)c2)nnc1-c1ccccc1OC was read as EBNA-1 inhibitor -13, UBC13 polyUb -13, PfM18AAP inh-1 42*, ZTA counter -18, Apaf-1 inh 8, PfGluPho inh -16, PfM18AAP inh-2 23 and CTSL1 confirm 2.
Screening COc1cccc(/C=N/Nc2nnc(C)n2N)c1O returned EBNA-1 inhibitor 2, UBC13 polyUb -10, PfM18AAP inh-1 39*, ZTA counter 5, Apaf-1 inh 3, PfGluPho inh 24, PfM18AAP inh-2 -8 and CTSL1 confirm 0.
CC(=O)c1cccc(NCC(=O)N2CCN(S(=O)(=O)c3ccccc3)CC2)c1 was read as UBC13 polyUb -14, ZTA counter 2, Apaf-1 inh -6 and PfGluPho inh 16.
For O=C(Nc1ncccn1)c1cc(-c2cccc(Br)c2)nc2ccccc12 the results were EBNA-1 inhibitor 5, UBC13 polyUb -3, PfM18AAP inh-1 6, ZTA counter 9, Apaf-1 inh 22 and PfGluPho inh -1.
